Experimental data taken from ChEMBL document CHEMBL2203100, “Disubstituted quinazoline derivatives as a new type of highly selective ligands for telomeric G-quadruplex DNA” (Eur J Med Chem, 2012).
pIC50, pKd: −log10 of the molar value. Active and inactive are the calls of the source. The rule behind the calls is not given here.

Key:
Nucleic Acid [1] = assay: Binding affinity to human fluorescent labeled oligonucleotide F21T telomeric G-quadruplex DNA assessed as change in melting temperature at 1 uM by FRET assay in presence of duplex DNA competitor ds26; type: nucleic-acid assay
Nucleic Acid [2] = assay: Binding affinity to human fluorescent labeled oligonucleotide F21T telomeric G-quadruplex DNA assessed as change in melting temperature at 1 uM after 30 secs by FRET assay; type: nucleic-acid assay
Nucleic Acid [3] = assay: Binding affinity to hairpin fluorescent labeled oligonucleotide F10T duplex DNA assessed as change in melting temperature at 1 uM after 30 secs by FRET assay
Nucleic Acid [4] = assay: Binding affinity to human telomeric HTG21 G-quadruplex DNA after 6 hrs by CD spectroscopy; type: nucleic-acid assay
How it was run: (§1)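 HTG21 in 10 mM Tris-HCl pH 7.2 with 100 mM KCl was titrated with ligand at 0–5 mol equiv. Samples were heated to 95 °C, cooled slowly to room temperature and held at 4 °C for at least 6 h. CD was scanned at 230–450 nm in a 4 mm quartz cuvette with 1 nm bandwidth, 1 nm steps and 0.5 s per point.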

Nucleic Acid [5] = assay: Binding affinity to human biotinylated duplex DNA assessed as equilibrium dissociation constant upto 10 to 20 uM by SPR assay; type: nucleic-acid assay
How it was run: (§2)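 Biotinylated HTG21 (d(GGG[TTAGGG]3)) or duplex DNA was folded in 50 mM Tris-HCl pH 7.2 with 100 mM KCl. About 1000 RU was captured on flow cells 1 and 2, with the third cell as blank. Six ligand concentrations from 0.15625 µM upward were injected for 150 s association and 300 s dissociation at 25 °C. KD came from global Langmuir fitting of the kinetics.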

Nucleic Acid [6] = assay: Binding affinity to human biotinylated telomeric HTG21 G-quadruplex DNA assessed as equilibrium dissociation constant by SPR assay; type: nucleic-acid assay; how it was run: as §2
[7] = target: Telomerase reverse transcriptase (Homo sapiens, UniProt O14746); assay: Inhibition of human telomerase in cell free system after 1 min by TRAP-LIG assay; details: in the assay text read “after 20 mins” for “after 1 min”
How it was run: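 TRAP-LIG used 500 ng protein extract from exponentially growing MCF-7 cells to extend 0.1 µg TS primer. The buffer was 20 mM Tris-HCl pH 8.3, 68 mM KCl, 1.5 mM MgCl2, 1 mM EGTA and 0.05% Tween 20, with 125 µM dNTPs and BSA, plus ligand at various concentrations or none. After 20 min elongation and purification, products were amplified with ACX/TS primers and Taq for 35 cycles (94 °C 30 s, 61 °C 1 min, 72 °C 1 min).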

Nucleic Acid [8] = assay: Binding affinity to human telomeric HTG21 G-quadruplex DNA after 6 hrs in presence of K+ ions by CD spectroscopy; type: nucleic-acid assay; how it was run: as §1
Nucleic Acid [9] = assay: Binding affinity to G4 site of human oligonucleotide telomeric HT6 G-quadruplex DNA by NMR spectroscopy; type: nucleic-acid assay
How it was run: (§3)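 1H NMR titration at 400 MHz and 25 °C of 0.5 mM [d(TTAGGG)]4 in 90% H2O/10% D2O with 25 mM potassium phosphate (pH 7.0) and 150 mM KCl. Ligand:quadruplex ratios were 0, 0.25, 0.5, 1 and 2. Water was suppressed by Watergate. Shifts and broadening of DNA signals were followed. The oligonucleotide was HPLC-purified.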

HL-60 [10] = assay: Growth inhibition of human HL60 cells assessed as decrease in population doubling at 1.25 uM after 12 days; type: functional, cell-based
Nucleic Acid [11] = assay: Binding affinity to human oligonucleotide telomeric HT6 G-quadruplex DNA at 0.5:1 ligand to quadruplex ratio by NMR spectroscopy; type: nucleic-acid assay; how it was run: as §3
Nucleic Acid [12] = assay: Binding affinity to human oligonucleotide telomeric HT6 G-quadruplex DNA by NMR spectroscopy; type: nucleic-acid assay; how it was run: as §3
HL-60 [13] = assay: Cytotoxicity against human HL60 cells assessed as decrease in population doubling at 2.5 uM after 8 days; type: functional, cell-based
HL-60 [14] = assay: Cytotoxicity against human HL60 cells assessed as cell viability after 48 hrs by MTT assay; type: functional, cell-based; details: HL-60, 48 h
How it was run: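 HL60 cells were seeded at 1.0 × 10³ per well and exposed to a range of compound concentrations for 48 h at 37 °C in 5% CO2. MTT (5 mg/mL) was added for 4 h, formazan was dissolved in DMSO and OD was read at 570 nm. Each dose was run in triplicate, and IC50 was taken from mean OD versus concentration curves.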

Nucleic Acid [15] = assay: Binding affinity to A3 site of human oligonucleotide telomeric HT6 G-quadruplex DNA by NMR spectroscopy; type: nucleic-acid assay; how it was run: as §3
HL-60 [16] = assay: Induction of telomere shortening in human HL60 cells at 0.625 uM after 16 days by telomeric restriction fragment length assay; type: functional, cell-based
How it was run: (§4)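 HL60 cells were treated with ligand (0.625 or 1.25 µM) or 0.1% DMSO for 16 days. Genomic DNA was digested with HinfI/RsaI and run on a 0.8% agarose gel, then blotted to nylon and fixed at 120 °C for 20 min. The blot was hybridized with a DIG-labeled telomeric probe, bound with anti-DIG-alkaline phosphatase and detected by chemiluminescence.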

HL-60 [17] = assay: Induction of senescence in human HL60 cells assessed as beta galactosidase activity at 1.25 uM measured every 4 days for 16 days; type: functional, cell-based
How it was run: (§5)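 After 16 days of long-term HL60 culture with ligand renewed every 4 days (1.25 µM shown, versus 0.1% DMSO), cells were fixed in 2% formaldehyde/0.2% glutaraldehyde for 15 min at room temperature. They were washed with PBS and stained overnight at 37 °C with X-gal (1 mg/mL). SA-β-Gal and enlarged or flattened morphology were scored by optical microscopy.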

HL-60 [18] = assay: Induction of telomere shortening in human HL60 cells at 1.25 uM after 16 days by telomeric restriction fragment length assay; type: functional; how it was run: as §4
HL-60 [19] = assay: Growth inhibition of human HL60 cells assessed as decrease in population doubling at 2.5 uM after 12 days; type: functional, cell-based
HL-60 [20] = assay: Growth inhibition of human HL60 cells assessed as decrease in population doubling at 0.625 uM after 16 days; type: functional, cell-based
HL-60 [21] = assay: Induction of senescence in human HL60 cells assessed enlarged cells measured every 4 days for 16 days by optical microscopy; type: functional, cell-based; how it was run: as §5
HL-60 [22] = assay: Induction of senescence in human HL60 cells assessed flattened cells measured every 4 days for 16 days by optical microscopy; type: functional, cell-based; how it was run: as §5

Sequence of Telomerase reverse transcriptase (O14746 whole entry): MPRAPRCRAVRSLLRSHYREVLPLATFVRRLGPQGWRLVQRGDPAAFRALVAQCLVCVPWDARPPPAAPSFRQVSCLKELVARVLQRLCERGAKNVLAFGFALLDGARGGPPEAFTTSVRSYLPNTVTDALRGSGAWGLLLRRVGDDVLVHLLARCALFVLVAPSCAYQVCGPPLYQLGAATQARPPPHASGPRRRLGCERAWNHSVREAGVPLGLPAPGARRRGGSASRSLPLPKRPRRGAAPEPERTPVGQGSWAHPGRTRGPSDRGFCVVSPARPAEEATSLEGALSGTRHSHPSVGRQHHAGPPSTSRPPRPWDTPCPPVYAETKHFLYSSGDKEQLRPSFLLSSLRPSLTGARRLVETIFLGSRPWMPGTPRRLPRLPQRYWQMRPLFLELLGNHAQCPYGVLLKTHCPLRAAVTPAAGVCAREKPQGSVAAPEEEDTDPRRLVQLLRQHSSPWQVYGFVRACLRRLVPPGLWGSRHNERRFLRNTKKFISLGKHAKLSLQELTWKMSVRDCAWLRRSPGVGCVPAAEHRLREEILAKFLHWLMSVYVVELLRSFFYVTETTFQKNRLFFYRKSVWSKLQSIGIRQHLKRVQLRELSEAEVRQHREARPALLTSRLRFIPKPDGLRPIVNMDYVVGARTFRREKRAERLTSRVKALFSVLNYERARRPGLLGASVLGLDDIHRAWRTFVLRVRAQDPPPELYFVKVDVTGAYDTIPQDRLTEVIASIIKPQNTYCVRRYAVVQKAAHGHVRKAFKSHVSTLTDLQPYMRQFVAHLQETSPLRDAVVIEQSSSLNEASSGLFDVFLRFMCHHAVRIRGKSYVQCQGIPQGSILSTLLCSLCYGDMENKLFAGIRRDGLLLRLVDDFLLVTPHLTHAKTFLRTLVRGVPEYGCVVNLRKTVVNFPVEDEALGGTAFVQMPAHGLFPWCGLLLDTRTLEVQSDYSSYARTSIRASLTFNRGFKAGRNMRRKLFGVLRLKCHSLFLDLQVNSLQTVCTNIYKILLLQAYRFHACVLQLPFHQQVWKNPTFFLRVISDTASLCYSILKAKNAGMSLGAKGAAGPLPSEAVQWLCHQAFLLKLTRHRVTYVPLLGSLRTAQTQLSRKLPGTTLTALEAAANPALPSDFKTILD

Activity (Nucleic Acid [1])	ΔTm (Nucleic Acid [2]) [°C]	ΔTm (Nucleic Acid [3]) [°C]	Compound	other results
Active	3.9	0	CN(C)CCCNc1nc(-c2ccc(Cl)cc2NC(=O)CN2CCOCC2)nc2ccccc12	
	10.4	0.3	CN(C)CCCNc1nc(-c2ccc(Cl)cc2NC(=O)CNCCN2CCCC2)nc2ccccc12	
Active	8.4	0.1	CN(C)CCCNc1nc(-c2ccc(Cl)cc2NC(=O)CCN2CCOCC2)nc2ccccc12	
	5.4	0.2	CN(C)CCCNc1nc(-c2ccc(Cl)cc2NC(=O)CN2CCCCC2)nc2ccccc12	
	14.4	0.1	CCN(CC)CCC(=O)Nc1cc(Cl)ccc1-c1nc(NCCCN(C)C)c2ccccc2n1	
			CN(C)CCCNCCC(=O)Nc1cc(Cl)ccc1-c1nc(NCCCN(C)C)c2ccccc2n1	Activity (Nucleic Acid [4]): Active
Active	9.8	0.1	CN(C)CCCNc1nc(-c2ccc(Cl)cc2NC(=O)CCCN2CCOCC2)nc2ccccc12	
Active	14.7	0.4	CN(C)CCCNc1nc(-c2ccc(Cl)cc2NC(=O)CCCN2CCN(C)CC2)nc2ccccc12	Activity (Nucleic Acid [5]): inactive; pKd (Nucleic Acid [6]): 6.56; Activity (Nucleic Acid [4]): Active; pIC50 [7]: 5.11
	4.5	0.1	CCN(CC)CC(=O)Nc1cc(Cl)ccc1-c1nc(NCCCN(C)C)c2ccccc2n1	
	12.8	0.2	CN(C)CCCNc1nc(-c2ccc(Cl)cc2NC(=O)CCN2CCCC2)nc2ccccc12	
	9.6	0.2	CN(C)CCCNc1nc(-c2ccc(Cl)cc2NC(=O)CNCCN2CCCCC2)nc2ccccc12	
Active	10.1	0.3	CN(C)CCCNc1nc(-c2ccc(Cl)cc2NC(=O)CN2CCN(C)CC2)nc2ccccc12	Activity (Nucleic Acid [5]): inactive; pKd (Nucleic Acid [6]): 5.68; Activity (Nucleic Acid [8]): Active; pIC50 [7]: 4.53
	11.8	0.2	CN(C)CCCNc1nc(-c2ccc(Cl)cc2NC(=O)CCN2CCCCC2)nc2ccccc12	
	12.3	0.2	CCN(CC)CCCNCC(=O)Nc1cc(Cl)ccc1-c1nc(NCCCN(C)C)c2ccccc2n1	
	11.6	0.2	CN(C)CCCNc1nc(-c2ccc(Cl)cc2NC(=O)CCCN2CCCCC2)nc2ccccc12	
Active	13	0.3	CN(C)CCCNCC(=O)Nc1cc(Cl)ccc1-c1nc(NCCCN(C)C)c2ccccc2n1	Activity (Nucleic Acid [5]): inactive; pKd (Nucleic Acid [6]): 6.47
Active	15.5	0.3	CN(C)CCCNc1nc(-c2ccc(Cl)cc2NC(=O)CCN2CCN(C)CC2)nc2ccccc12	Activity (Nucleic Acid [9]): Active; growth inhibition (GI) (HL-60 [10]): Active; Activity (Nucleic Acid [11]): Active; Activity (Nucleic Acid [12]): Active; Activity (HL-60 [13]): Active; pIC50 (HL-60 [14]): 5.02; Activity (Nucleic Acid [15]): Active; Activity (Nucleic Acid [5]): inactive; pKd (Nucleic Acid [6]): 6.50; Activity (HL-60 [16]): Active; Activity (HL-60 [17]): Active; Activity (HL-60 [18]): 1.2 kilobase; growth inhibition (GI) (HL-60 [19]): Active; Activity (Nucleic Acid [4]): Active; growth inhibition (GI) (HL-60 [20]): Active; Activity (HL-60 [21]): Active; Activity (HL-60 [22]): Active; pIC50 [7]: 5.13
	0.7	0.3	CN(C)CCCNc1nc(-c2ccc(Cl)cc2N)nc2ccccc12	
	7.4	0.1	CN(C)CCCNc1nc(-c2ccc(Cl)cc2NC(=O)CN2CCCC2)nc2ccccc12	

Compound	Activity (Nucleic Acid [1])	ΔTm (Nucleic Acid [2]) [°C]	ΔTm (Nucleic Acid [3]) [°C]	other results
CN(C)CCCNc1c2ccccc2nc2c1[nH]c1ccccc12	inactive	9.9	5.5	
